Calls of active or inactive are those of the source. No cut-off for these calls is given here.
Assays:
Trypanosoma cruzi [1] = test: Antitrypanosomal activity against Trypanosoma cruzi infected in po dosed CD1 mouse assessed as prevention of inflammatory infiltrates in heart administered daily for 14 days measured on day 45; assay type: functional, organism-based
How it was run: (§1)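 T. cruzi, a Uruguayan patient isolate, was inoculated intradermally into 2-month-old female CD1 mice (20–22 g). Dosing began on day 15 after parasitaemia was observed. Drugs were suspended in saline:Tween 80 (4:1) and given by intragastric syringe once daily for 14 days, with untreated controls. On day 45 after treatment start, heart and muscle sections were scored by two independent observers for amastigotes and inflammatory infiltrates. Groups had 5–7 mice.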

Mus musculus [2] = test: Toxicity in CD1 mouse kidney at 300 mg/kg, ip after 3 days by histological study; assay type: organism-based; design: dose 300 mg/kg, route intraperitoneal; conditions: in vivo, 72 h
How it was run: (§2)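 Healthy female CD1 mice (20–22 g), 5–7 per group, given a single oral (intragastric) or i.p. dose in saline:Tween 80 (4:1) vehicle. Sacrificed on day 3 after ether anaesthesia. Organs fixed in 10% aqueous formalin for histology. Scored against untreated animals from no change to +++ (many changes).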

Trypanosoma cruzi [3] = test: Antitrypanosomal activity against Trypanosoma cruzi infected in po dosed CD1 mouse assessed as prevention of amastigote nest in smooth muscle administered daily for 14 days measured on day 45; assay type: functional, organism-based; conditions: Muscle tissue; how it was run: as §1
Mus musculus [4] = test: Toxicity in CD1 mouse brain at 300 mg/kg, ip after 3 days by histological study; assay type: organism-based; design: dose 300 mg/kg, route intraperitoneal; conditions: in vivo, 72 h; how it was run: as §2
Mus musculus [5] = test: Toxicity in CD1 mouse assessed as glutamic-oxalacetate transaminase level at 450 mg/kg, po after 3 days; assay type: organism-based; design: dose 450 mg/kg, route oral; conditions: in vivo, 72 h
How it was run: (§3)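 Healthy female CD1 mice (5–7 per group) received a single oral dose of 450 mg/kg or an i.p. dose of 300 mg/kg, with vehicle controls. On day 3 they were sacrificed under ether anaesthesia. Blood was drawn from the subclavian artery and kept at 0 °C in EDTA or heparin. Leukocytes, haemoglobin, haematocrit, GPT and GOT were measured within 24 h and compared with normal ranges.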

Mus musculus [6] = test: Toxicity in CD1 mouse assessed as haemoglobin level at 300 mg/kg, ip after 3 days; assay type: organism-based; design: dose 300 mg/kg, route intraperitoneal; conditions: in vivo, 72 h; how it was run: as §3
Mus musculus [7] = test: Toxicity in CD1 mouse assessed as survival at 450 mg/kg, po after 3 days; assay type: organism-based; design: dose 450 mg/kg, route oral; conditions: in vivo, 72 h
How it was run: (§4)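 Healthy 2-month-old female CD1 mice (20–22 g), groups of 5–7, given one oral dose by intragastric syringe or one i.p. injection. Compound suspended in saline:Tween 80 (4:1) with sonication just before dosing; vehicle-treated controls included. Weighed and observed daily over 3 days for skin, physical aspect, activity and faeces; survival recorded at day 3.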

Mus musculus [8] = test: Toxicity in CD1 mouse assessed as glutamic-oxalacetate transaminase level at 300 mg/kg, ip after 3 days; assay type: organism-based; design: dose 300 mg/kg, route intraperitoneal; conditions: in vivo, 72 h; how it was run: as §3
Mus musculus [9] = test: Toxicity in CD1 mouse intestine at 450 mg/kg, po after 3 days by histological study; assay type: organism-based; design: dose 450 mg/kg, route oral; conditions: in vivo, 72 h; how it was run: as §2
Mus musculus [10] = test: Toxicity in CD1 mouse assessed as glutamic-pyruvate transaminase level at 450 mg/kg, po after 3 days; assay type: organism-based; design: dose 450 mg/kg, route oral; conditions: in vivo, 72 h; how it was run: as §3
Mus musculus [11] = test: Toxicity in CD1 mouse heart at 450 mg/kg, po after 3 days by histological study; assay type: organism-based; design: dose 450 mg/kg, route oral; conditions: in vivo, 72 h; how it was run: as §2
Mus musculus [12] = test: Toxicity in CD1 mouse assessed as haemoglobin level at 450 mg/kg, po after 3 days; assay type: organism-based; design: dose 450 mg/kg, route oral; conditions: in vivo, 72 h; how it was run: as §3
Mus musculus [13] = test: Toxicity in CD1 mouse assessed as leukocyte level at 450 mg/kg, po after 3 days; assay type: organism-based; design: dose 450 mg/kg, route oral; conditions: in vivo, 72 h; how it was run: as §3
Mus musculus [14] = test: Toxicity in CD1 mouse liver at 300 mg/kg, ip after 3 days by histological study; assay type: organism-based; design: dose 300 mg/kg, route intraperitoneal; conditions: in vivo, 72 h; how it was run: as §2
Mus musculus [15] = test: Toxicity in CD1 mouse heart at 300 mg/kg, ip after 3 days by histological study; assay type: organism-based; design: dose 300 mg/kg, route intraperitoneal; conditions: in vivo, 72 h; how it was run: as §2
Mus musculus [16] = test: Toxicity in CD1 mouse intestine at 300 mg/kg, ip after 3 days by histological study; assay type: organism-based; design: dose 300 mg/kg, route intraperitoneal; conditions: in vivo, 72 h; how it was run: as §2
Mus musculus [17] = test: Toxicity in CD1 mouse assessed as glutamic-pyruvate transaminase level at 300 mg/kg, ip after 3 days; assay type: organism-based; design: dose 300 mg/kg, route intraperitoneal; conditions: in vivo, 72 h; how it was run: as §3
Mus musculus [18] = test: Toxicity in CD1 mouse brain at 450 mg/kg, po after 3 days by histological study; assay type: organism-based; design: dose 450 mg/kg, route oral; conditions: in vivo, 72 h; how it was run: as §2
Mus musculus [19] = test: Toxicity in CD1 mouse lung at 300 mg/kg, ip after 3 days by histological study; assay type: organism-based; design: dose 300 mg/kg, route intraperitoneal; conditions: in vivo, 72 h; how it was run: as §2
Mus musculus [20] = test: Toxicity in CD1 mouse assessed as increase in weight respect to day zero at 300 mg/kg, ip after 3 days; assay type: organism-based; design: dose 300 mg/kg, route intraperitoneal; conditions: in vivo, 72 h
How it was run: (§5)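 Healthy 2-month-old female CD1 mice (20–22 g, 5–7 per group) received one dose. Oral doses of 450 or 300 mg/kg were given by intragastric syringe; i.p. doses of 300 or 150 mg/kg by injection. Drugs were suspended in saline:Tween 80 (4:1), and a vehicle-only control was included. Mice were weighed and observed daily for 3 days. Weight change is expressed as percent relative to day zero.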

Mus musculus [21] = test: Toxicity in CD1 mouse assessed as survival at 300 mg/kg, ip after 3 days; assay type: organism-based; design: dose 300 mg/kg, route intraperitoneal; conditions: in vivo, 72 h; how it was run: as §4
Mus musculus [22] = test: Toxicity in CD1 mouse lung at 450 mg/kg, po after 3 days by histological study; assay type: organism-based; design: dose 450 mg/kg, route oral; conditions: in vivo, 72 h; how it was run: as §2
Mus musculus [23] = test: Toxicity in CD1 mouse liver at 450 mg/kg, po after 3 days by histological study; assay type: organism-based; design: dose 450 mg/kg, route oral; conditions: in vivo, 72 h; how it was run: as §2
Trypanosoma cruzi [24] = test: Antitrypanosomal activity against Trypanosoma cruzi infected in po dosed CD1 mouse assessed as prevention of amastigote nest in heart administered daily for 14 days measured on day 45; assay type: functional, organism-based; how it was run: as §1
Mus musculus [25] = test: Toxicity in CD1 mouse kidney at 450 mg/kg, po after 3 days by histological study; assay type: organism-based; design: dose 450 mg/kg, route oral; conditions: in vivo, 72 h; how it was run: as §2
Trypanosoma cruzi [26] = test: Antitrypanosomal activity against Trypanosoma cruzi infected in po dosed CD1 mouse assessed as prevention of inflammatory infiltrates in smooth muscle administered daily for 14 days measured on day 45; assay type: functional, organism-based; conditions: Muscle tissue; how it was run: as §1
Mus musculus [27] = test: Toxicity in CD1 mouse assessed as increase in weight respect to day zero at 450 mg/kg, po after 3 days; conditions: in vivo, 72 h
Trypanosoma cruzi [28] = test: Growth inhibition of Trypanosoma cruzi Tulahuen 2 epimastigote at 5 uM after 5 days; assay type: functional; conditions: Trypanosoma cruzi, Tulahuen 2, 120 h; read-out: GI
Mus musculus [29] = test: Toxicity in CD1 mouse assessed as leukocyte level at 300 mg/kg, ip after 3 days; assay type: organism-based; design: dose 300 mg/kg, route intraperitoneal; conditions: in vivo, 72 h; how it was run: as §3
Mus musculus [30] = test: Toxicity in CD1 mouse assessed as decrease in weight respect to day zero at 450 mg/kg, po after 3 days; assay type: organism-based; design: dose 450 mg/kg, route oral; scale not given: the % may be the effect or the level left; conditions: in vivo, 72 h; how it was run: as §5
Mus musculus [31] = test: Toxicity in CD1 mouse assessed as decrease in weight respect to day zero at 150 mg/kg, ip after 3 days; assay type: organism-based; design: dose 150 mg/kg, route intraperitoneal; scale not given: the % may be the effect or the level left; conditions: in vivo, 72 h; how it was run: as §5
Mus musculus [32] = test: Toxicity in CD1 mouse assessed as decrease in weight respect to day zero at 300 mg/kg, po after 3 days; assay type: organism-based; design: dose 300 mg/kg, route oral; scale not given: the % may be the effect or the level left; conditions: in vivo, 72 h; how it was run: as §5
Mus musculus [33] = test: Toxicity in CD1 mouse assessed as survival at 150 mg/kg, ip after 3 days; assay type: organism-based; design: dose 150 mg/kg, route intraperitoneal; conditions: in vivo, 72 h; how it was run: as §4
Mus musculus [34] = test: Toxicity in CD1 mouse assessed as survival at 300 mg/kg, po after 3 days; assay type: organism-based; design: dose 300 mg/kg, route oral; conditions: in vivo, 72 h; how it was run: as §4

SMILES	Activity (Trypanosoma cruzi [1])	Activity (Mus musculus [2])	Activity (Mus musculus [4])	Activity (Mus musculus [7])	Activity (Mus musculus [9])	Activity (Mus musculus [11])	Activity (Mus musculus [14])	Activity (Mus musculus [15])	Activity (Mus musculus [16])	Activity (Mus musculus [18])	Activity (Mus musculus [19])	Activity (Mus musculus [21])	Activity (Mus musculus [22])	Activity (Mus musculus [23])	Activity (Trypanosoma cruzi [24])	Activity (Mus musculus [25])	inhibition of growth at 5 µM (Trypanosoma cruzi [28])	other results
CCCCCCNC(=O)N/N=C/C=C/c1ccc([N+](=O)[O-])o1	Active	Toxic	Non-toxic	Non-toxic	Non-toxic	Non-toxic	Toxic	Non-toxic	Non-toxic	Non-toxic	Non-toxic	Non-toxic	Non-toxic	Toxic	Active	Non-toxic	82%	Activity (Trypanosoma cruzi [3]): Active; Activity (Mus musculus [5]): 94.1 IU/L; Activity (Mus musculus [6]): 12.8 g/dL; Activity (Mus musculus [8]): 109 IU/L; Activity (Mus musculus [10]): 29.4 IU/L; Activity (Mus musculus [12]): 16.3 g/dL; Activity (Mus musculus [13]): 32400 µL⁻¹; Activity (Mus musculus [17]): 76.2 IU/L; Activity (Mus musculus [20]): 8%; Activity (Trypanosoma cruzi [26]): Active; Activity (Mus musculus [27]): 21%; Activity (Mus musculus [29]): 31700 µL⁻¹
CCCCNC(=O)N/N=C/c1ccc([N+](=O)[O-])o1	Active	Toxic	Non-toxic	Non-toxic	Toxic	Non-toxic	Toxic	Non-toxic	Non-toxic	Non-toxic	Non-toxic	Toxic	Non-toxic	Toxic	Active	Toxic	30%	Activity (Mus musculus [30]): 1%; Activity (Mus musculus [31]): 6%; Activity (Mus musculus [32]): 4%; Activity (Mus musculus [33]): Non-toxic; Activity (Mus musculus [34]): Non-toxic

Source: ChEMBL document CHEMBL1154044, “5-Nitro-2-furyl derivative actives against Trypanosoma cruzi: preliminary in vivo studies” (Eur J Med Chem, 2009)
